Bridge positions count the residues as written; N and C are the ends. Peptide text beside a SMILES is read from it. * marks the point of attachment. NOTA(2S-Bn(4-NHCS)) = O=C(O)CN1CCN(CC(=O)O)C[C@H](Cc2ccc(NC(=S)*)cc2)N(CC(=O)O)CC1

In one data set the test system is MCF-7 xenograft mice. Briefly: in vivo. The data set is classed as in vivo, BALB/c nude mice. As to conditions: for tumor uptake (biodistribution): no blocking, mean ± SD.
The next data set in a line: in vivo. Format: in vivo, BALB/c nude mice. The note with it: female, BALB/c nude, mouse, in vivo, total radioactivity.
Data set [1] relates to MDA-MB-468 tumor xenograft. Briefly: Small-animal PET/CT imaging, ROI tumor uptake. Format: in vivo, BALB/c nude mice. The note with it: MDA-MB-468 xenograft, 30 min p.i., 6.5–9 MBq; n = 4.
For a further data set, the system named is MCF-7 cells. Briefly: In vitro cell uptake and blocking study. The data set is classed as cell-based, human. The note with it: 100 times excess (100 pmol) nonradioactive RGD, NGR, RGD+NGR or NGR-RGD 15 min in advance; 2 h at 37 °C.
Data set [2] can be described thus: In vitro stability in PBS. The data set is classed as physicochemical. The note with it: PBS pH 7.4, 37 °C, 2 h, 14.8 MBq; analytical radio-HPLC. The essentials: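 ⁶⁸Ga-labelled test compound was prepared by heating precursor with [⁶⁸Ga]GaCl₃ in sodium acetate buffer (final pH about 4.0) at 90 °C for 5 min and used unpurified. Tracer (14.8 MBq) was held in PBS pH 7.4 at 37 °C for 2 h.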

The test system of a further data set is MX-1 tumor xenograft. Briefly: Small-animal PET/CT imaging, ROI tumor uptake. Format: in vivo, BALB/c nude mice. As to conditions: MX-1 xenograft, 30 min p.i., 6.5–9 MBq; n = 4.
The subject of the next data set is MCF-7 tumor xenograft. Briefly: Small-animal PET/CT imaging, ROI tumor uptake. Format: in vivo, BALB/c nude mice. The note with it: MCF-7 xenograft, 30 min p.i., n = 4.
The subject of data set [3] is MDA-MB-468 xenograft mice. Briefly: Post-imaging biodistribution. The data set is classed as in vivo, BALB/c nude mice. As to conditions: 1 h p.i., mean ± SD, n = 4. The essentials: (§1)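 Female BALB/c nude mice were injected s.c. in the right shoulder with 1.0 × 10⁷ cells (MDA-MB-231/MDA-MB-468 grown in L-15 without CO₂; MX-1 in high-glucose DMEM, 10% FBS, 5% CO₂). They were used at tumor size 0.8–1.0 cm and given ⁶⁸Ga-labelled test compound (6.5–9 MBq, 125 μL) by tail vein. PET/CT under 2.0% isoflurane ran at 30 min. Mice were euthanized at 1 h; tissues weighed, γ-counted, decay-corrected %ID/g, mean ± SD.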

Another data set has as its system MX-1 xenograft mice. Briefly: Post-imaging biodistribution. Format: in vivo, BALB/c nude mice. The note with it: 1 h p.i., mean ± SD, n = 4. The essentials: as §1
Data set [4] relates to MDA-MB-231 xenograft mice. Briefly: Post-imaging biodistribution. Format: in vivo, BALB/c nude mice. The note with it: 1 h p.i., mean ± SD, n = 4. In outline:
as §1

Data set [5] concerns MDA-MB-231 tumor xenograft. Briefly: Small-animal PET/CT imaging, ROI tumor uptake. The data set is classed as in vivo, BALB/c nude mice. As to conditions: MDA-MB-231 xenograft, 30 min p.i., 6.5–9 MBq; n = 4.
The mark [6] stands for this setting: MCF-7 xenograft mice, 1 h p.i., n = 4.

Usually tissue uptake stands for the share of the injected amount in each gram of the tissue. `N=C(N)NCCC[C@@H]1NC(=O)CNC(=O)[C@H](CC(N)=O)NC(=O)[C@H](CCCCNC(=S)Nc2ccc(C[C@H]3CN(CC(=O)O)CCN(CC(=O)O)CCN3CC(=O)O)cc2)NC(=O)CC[C@@H](C(N)=O)NC1=O` [^68Ga-NGR, metal not drawn, reference compound] (K(NOTA(2S-Bn(4-NHCS)))NGRE-NH2; lactam N-5; C-terminus assumed): the “tumor uptake (biodistribution)” value in the data set on MCF-7 xenograft mice (setting [6]) is 0.14 ± 0.04 %ID/g. In addition, the tissue uptake at 1 h in the data set “in vivo” was 0.87 ± 0.04 %ID/g.

For the compound “c(RGDyK)-PEG4-NOTA-click-PEG4-c(CNGRC) (bicyclic or more) [^68Ga-NGR-RGD]”, the “tumor uptake (PET ROI)” value in [1] worked out at 0.76 ± 0.10 %ID/g; in the data set on MX-1 tumor xenograft, 0.41 ± 0.08 %ID/g; in the data set with MCF-7 tumor xenograft (comparison of tumor types (Figure 5B)) it was 1.03 ± 0.08 %ID/g; in data set [5] it was 1.04 ± 0.06 %ID/g. For the same compound, the “uptake by MCF-7 cells when pretreated with excess of blocking agents” value in the data set on MCF-7 cells is listed as “decreased significantly”. Moreover, the “proportion of the intact tracer” value in data set [2] is “exceeded 95%”. For the same compound, in the data set on MCF-7 tumor xenograft (coinjected unlabeled NGR 20 mg/kg), the “tumor uptake (PET ROI), blocked by NGR” value was found to be 0.80 ± 0.03 %ID/g. In addition, the “tumor uptake (PET ROI), blocked by NGR-RGD” value in the data set on MCF-7 tumor xenograft (coinjected unlabeled NGR-RGD 20 mg/kg) is 0.28 ± 0.06 %ID/g. Further, in the data set on MCF-7 tumor xenograft (coinjected unlabeled RGD 20 mg/kg), the “tumor uptake (PET ROI), blocked by RGD” value is recorded as 0.37 ± 0.05 % ID/g. For the same compound, in the data set on MCF-7 tumor xenograft (coinjected unlabeled RGD+NGR 20 mg/kg), the “tumor uptake (PET ROI), blocked by RGD+NGR” value stood at 0.31 ± 0.03 %ID/g. Besides, the “tumor uptake (biodistribution)” value in data set [3] was determined as 0.28 ± 0.04 %ID/g; with MCF-7 xenograft mice (setting [6]), 1.02 ± 0.16 %ID/g; in the data set with MX-1 xenograft mice it was 0.20 ± 0.03 %ID/g; in data set [4] it was 0.53 ± 0.05 %ID/g. The “tumor uptake (biodistribution), blocked with NGR-RGD” value in the data set on MCF-7 xenograft mice (MCF-7 xenograft mice, 1 h p.i., coinjection of excess unlabeled NGR-RGD, n = 4) is reported as 0.16 ± 0.04 %ID/g. In the data set on MCF-7 xenograft mice (MCF-7 xenograft mice, 1 h p.i., coinjection of excess unlabeled NGR, n = 4), the “tumor uptake (biodistribution), blocked with NGR” value is listed as 0.67 ± 0.02 %ID/g. In the data set with MCF-7 xenograft mice (MCF-7 xenograft mice, 1 h p.i., coinjection of excess unlabeled RGD+NGR, n = 4), the “tumor uptake (biodistribution), blocked with RGD+NGR” value is recorded as 0.20 ± 0.07 %ID/g. The “tumor uptake (biodistribution), blocked with RGD” value in the data set with MCF-7 xenograft mice (MCF-7 xenograft mice, 1 h p.i., coinjection of excess unlabeled RGD, n = 4) stood at 0.17 ± 0.04 %ID/g. For the same compound, the “accumulation in the kidneys (biodistribution)” value with MCF-7 xenograft mice (mouse, in vivo, 1 h) amounted to 2.52 ± 0.30 %ID/g.

The values above are taken from article PMC7486978 (Molecular pharmaceutics, 2019).
